Results from ChEMBL document CHEMBL3352128, “Design, synthesis and biological evaluation of thienopyridinones as Chk1 inhibitors” (Bioorg Med Chem, 2014).
Calls of active or inactive are those of the source. The rule behind the calls is not given here.

Tests used:
[1] = target: T1, Serine/threonine-protein kinase Chk1 (Homo sapiens, UniProt O14757); test: Inhibition of Chk1 (unknown origin) by luminescent ADP-Glo assay
T1 sequence (O14757 whole entry): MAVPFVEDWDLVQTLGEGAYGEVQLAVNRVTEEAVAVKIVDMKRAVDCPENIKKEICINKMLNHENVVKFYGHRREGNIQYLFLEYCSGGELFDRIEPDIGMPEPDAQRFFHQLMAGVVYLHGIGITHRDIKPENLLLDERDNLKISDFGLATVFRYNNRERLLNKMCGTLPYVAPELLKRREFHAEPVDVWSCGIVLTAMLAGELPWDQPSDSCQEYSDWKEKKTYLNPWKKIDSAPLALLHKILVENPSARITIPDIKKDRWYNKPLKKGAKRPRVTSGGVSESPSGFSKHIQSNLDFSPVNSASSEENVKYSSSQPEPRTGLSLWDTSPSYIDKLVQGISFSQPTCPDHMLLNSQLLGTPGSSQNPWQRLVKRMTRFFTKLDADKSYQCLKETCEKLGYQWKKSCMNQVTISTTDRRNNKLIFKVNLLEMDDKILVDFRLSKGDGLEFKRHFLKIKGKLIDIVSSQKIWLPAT

[2] = target: CDK2/Cyclin A2 (Homo sapiens, UniProt P24941); test: Inhibition of CDK2/cyclin A (unknown origin) by HTRF kinase assay; type: protein-complex assay
How it was run: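 CDK2/cyclin A was purchased enzyme, tested with an HTRF kinase assay kit. Compounds were first screened at 1 µg/mL final, and those giving more than 40% inhibition were taken forward to IC50.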

[3] = target: T2, Aurora kinase A (Homo sapiens, UniProt O14965); test: Inhibition of Aurora A (unknown origin) expressed in Escherichia coli by ZLYTETM assay
T2 sequence (O14965 whole entry): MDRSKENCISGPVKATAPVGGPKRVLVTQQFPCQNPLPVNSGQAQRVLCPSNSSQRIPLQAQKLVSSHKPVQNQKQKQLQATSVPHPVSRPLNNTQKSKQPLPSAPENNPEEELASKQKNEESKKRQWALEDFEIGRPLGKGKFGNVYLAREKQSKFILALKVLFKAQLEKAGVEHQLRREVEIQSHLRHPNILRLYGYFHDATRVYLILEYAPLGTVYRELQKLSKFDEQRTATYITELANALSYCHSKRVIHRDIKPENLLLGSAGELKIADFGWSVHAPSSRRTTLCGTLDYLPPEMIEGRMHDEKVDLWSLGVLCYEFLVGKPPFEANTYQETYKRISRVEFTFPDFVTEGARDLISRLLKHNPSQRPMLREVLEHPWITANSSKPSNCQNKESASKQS
How it was run: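 Z'-LYTE kinase assay. Aurora A was recombinant protein expressed in E. coli. Compounds were first tested at 1 µg/mL final. Those giving more than 40% inhibition were taken further, with IC50 reported.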

[4] = target: Protein kinase C (PKC); test: Inhibition of PKC (unknown origin) by Z'-LYTETM kinase assay; design: species or system Homo sapiens
[5] = species: Homo sapiens; test: Selectivity index, ratio of IC50 for CDK2/cyclinA (unknown origin) to IC50 for Chk1 (unknown origin)
[6] = species: Homo sapiens; test: Selectivity index, ratio of IC50 for Aurora A (unknown origin) to IC50 for Chk1 (unknown origin)
[7] = species: Homo sapiens; test: Selectivity index, ratio of IC50 for PKC (unknown origin) to IC50 for Chk1 (unknown origin)
[8] = tested on: RPMI8266; test: Cytotoxicity against human […] cells at 100 nM after 72 hrs by MTS assay; type: functional, cell-based
How it was run: (§1)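 RPMI 8226 myeloma cells were seeded at 5 × 10³ cells per well in 100 µL. They were treated with Chk1 inhibitor at 100 nM, with melphalan (1, 3 and 10 µM), or with both, for 72 h. MTS was then added at 0.5 mg/mL final for 2–4 h to read growth.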

[9] = tested on: RPMI8266; test: Potentiation of melphalan-induced cytotoxicity against human […] cells at 100 nM after 72 hrs by MTS assay; type: functional, cell-based; how it was run: as §1

Row | IC50 [1] [nM] | IC50 [2] [nM] | IC50 [3] [nM] | IC50 [4] [nM] | Ratio IC50 [5] | Ratio IC50 [6] | Ratio IC50 [7] | SMILES | other results
1 | 3.53 | – | – | – | – | – | – | O=c1[nH]c2sc(Cl)cc2c(N[C@H]2CCCNC2)c1-c1nc2ccccc2[nH]1 | –
2 | 116 | – | – | – | – | – | – | O=c1[nH]c2sccc2c(NCC2CCNCC2)c1-c1nc2ccccc2[nH]1 | –
3 | 15.3 | – | – | – | – | – | – | O=c1[nH]c2sc(Br)cc2c(NC2CCNC2)c1-c1nc2ccccc2[nH]1 (stereo not given) | –
4 | 2.33 | 393 | 328 | 204.48 | > 20 | > 20 | > 20 | COc1ccc2[nH]c(-c3c(N[C@H]4CCCNC4)c4cc(Cl)sc4[nH]c3=O)nc2c1 | Activity [8]: inactive; Activity [9]: Active
5 | 47.5 | – | – | – | – | – | – | O=c1[nH]c2sccc2c(NC2CCNC2)c1-c1nc2ccccc2[nH]1 (stereo not given) | –
6 | 15.6 | 849 | 791 | 695.85 | > 20 | > 20 | > 20 | O=c1[nH]c2sccc2c(NC2CCCNC2)c1-c1nc2ccccc2[nH]1 (stereo not given) | –
7 | 4.83 | 246 | 1590 | 392.71 | > 20 | > 20 | > 20 | O=c1[nH]c2sc(Br)cc2c(NC2CCCNC2)c1-c1nc2ccccc2[nH]1 (stereo not given) | –
8 | 7.54 | 256 | 202 | 814.06 | > 20 | > 20 | > 20 | O=c1[nH]c2ccsc2c(NC2CCCNC2)c1-c1nc2ccccc2[nH]1 (stereo not given) | –
9 | 9.94 | – | – | – | – | – | – | O=c1[nH]c2sccc2c(NC2CCNCC2)c1-c1nc2ccccc2[nH]1 | –
10 | 41 | – | – | – | – | – | – | O=c1[nH]c2sc(Cl)cc2c(NC2CCNC2)c1-c1nc2ccccc2[nH]1 (stereo not given) | –
11 | > 10000 | – | – | – | – | – | – | O=c1[nH]c2sccc2c(NCCN2CCOCC2)c1-c1nc2ccccc2[nH]1 | –
12 | > 10000 | – | – | – | – | – | – | O=c1[nH]c2sccc2c(N2CCCCC2)c1-c1nc2ccccc2[nH]1 | –
13 | > 10000 | – | – | – | – | – | – | O=c1[nH]c2sccc2c(N2CCC(CO)CC2)c1-c1nc2ccccc2[nH]1 | –
14 | > 10000 | – | – | – | – | – | – | O=c1[nH]c2sccc2c(N2CCOCC2)c1-c1nc2ccccc2[nH]1 | –
15 | – | – | – | – | – | – | – | NC(=O)Nc1cc(-c2cccc(F)c2)sc1C(=O)N[C@H]1CCCNC1 | Activity [8]: inactive; Activity [9]: Active
16 | 9.84 | – | – | – | – | – | – | Cc1cc2c(NC3CCCNC3)c(-c3nc4ccccc4[nH]3)c(=O)[nH]c2s1 (stereo not given) | –
17 | 5.22 | 852 | 495 | 522.51 | > 20 | > 20 | > 20 | O=c1[nH]c2sccc2c(N[C@H]2CCCNC2)c1-c1nc2ccccc2[nH]1 | –
18 | 178 | – | – | – | – | – | – | CN(C)CCNc1c(-c2nc3ccccc3[nH]2)c(=O)[nH]c2sccc12 | –
19 | > 10000 | – | – | – | – | – | – | O=c1[nH]c2sccc2c(NCCO)c1-c1nc2ccccc2[nH]1 | –
20 | > 10000 | – | – | – | – | – | – | O=c1[nH]c2sccc2c(NC2CCCCC2)c1-c1nc2ccccc2[nH]1 | –
21 | > 10000 | – | – | – | – | – | – | CNCCNc1c(-c2nc3ccccc3[nH]2)c(=O)[nH]c2sccc12 | –
22 | > 10000 | – | – | – | – | – | – | COC(=O)CCNc1c(-c2nc3ccccc3[nH]2)c(=O)[nH]c2sccc12 | –
23 | 24.7 | – | – | – | – | – | – | O=c1[nH]c2ccsc2c(NC2CCNC2)c1-c1nc2ccccc2[nH]1 (stereo not given) | –
24 | 4.05 | 334 | 1050 | 168.89 | > 20 | > 20 | > 20 | O=c1[nH]c2sc(Cl)cc2c(NC2CCCNC2)c1-c1nc2ccccc2[nH]1 (stereo not given) | Activity [8]: inactive; Activity [9]: Active
25 | 23.2 | – | – | – | – | – | – | Cc1cc2c(NC3CCNC3)c(-c3nc4ccccc4[nH]3)c(=O)[nH]c2s1 (stereo not given) | –
26 | > 10000 | – | – | – | – | – | – | NCCNc1c(-c2nc3ccccc3[nH]2)c(=O)[nH]c2sccc12 | –

Row | SMILES | IC50 [1] [nM] | IC50 [2] [nM] | IC50 [3] [nM] | IC50 [4] [nM] | Ratio IC50 [5] | Ratio IC50 [6] | Ratio IC50 [7] | other results
27 | COc1ccc2[nH]c(-c3c(NC4CN5CCC4CC5)c4cc(Cl)sc4[nH]c3=O)nc2c1 (stereo not given) | 5.36 | 4300 | 1400 | 8186.03 | 100 | > 20 | 100 | –
28 | O=c1[nH]c2sccc2c(NC2CN3CCC2CC3)c1-c1nc2ccccc2[nH]1 (stereo not given) | 14 | 1630 | > 10000 | 1001.81 | 100 | > 20 | 100 | –
29 | O=c1[nH]c2sc(Cl)cc2c(NC2CN3CCC2CC3)c1-c1nc2ccccc2[nH]1 (stereo not given) | 6.23 | 3190 | > 10000 | 2018.88 | 100 | > 20 | 100 | Activity [8]: inactive; Activity [9]: Active
